Test system: MS2 coat protein
Assay: apparent Kd, MS2 coat protein; higher = weaker binding; RNA-MaP array; FMN 200 µM where present
Summary of the method: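 The titrant was SNAP-549-labelled MS2 coat protein, run from 0.7 or 1.5 nM in doubling steps to 3 µM. It was applied to designs transcribed by stalled E. coli RNA polymerase on Illumina sequencing-chip clusters, without ligand first and then with constant ligand, in 100 mM Tris-HCl pH 7.5, 80 mM KCl, 4 mM MgCl2, BSA, DTT, yeast tRNA and Tween-20. The apparent Kd is the median of filtered per-cluster binding-curve fits, with green signal normalised to red-channel RNA signal and control-cluster median Fmax.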

[1] = designed as: OFF switch for flavin mononucleotide, no ligand
[2] = ligand present: flavin mononucleotide, designed as: OFF switch for flavin mononucleotide
[3] = designed as: ON switch for flavin mononucleotide, no ligand
[4] = ligand present: flavin mononucleotide, designed as: ON switch for flavin mononucleotide

| Sequence | apparent Kd [1] [nM] | apparent Kd [2] [nM] | apparent Kd [3] [nM] | apparent Kd [4] [nM] |
| --- | --- | --- | --- | --- |
| CGGGUCUGAGGAUAUCCAUCCUCAUACAUGAGGAUCACCCAUGUUCACCCUUGGGUUCCCGGAGAAGGCAGUUUUC | 153 | 177 | – | – |
| AUACAUGAGGAUCACCCAUGUUACAUGGCCUUGAUAGAUCGUAGAAGGAUGUUAUUAUUAAUUUCAUAGGAUAUACUAUUUAGU | 95.1 | 72.9 | – | – |
| GACGAAUAGCUAGGAUAUCGUAAAUCAUUGGUAGUCUCUAUUCACAUGAGGAUCACCCAUGUAAUCGAGAAGGAGCACUCGUUC | 80.4 | 240 | – | – |
| UGAUUUCAUGUAGGAUAUGCUUGGCGUAGCUACGCAGAAGGACAUGAGGAUCACCCAUGUUUUAGCGUCUGAGUAUAGAUUCUU | 35.3 | 89.7 | – | – |
| UUAAUUAUACAAGGAUAUCUAUUGUUGUUUCGACUUACAUGAGGAUCACCCAUGUUAAUAUGUUUAGAGAAGGUGUAUUUUCAG | – | – | 55.1 | 35.8 |
| GUUUCACAUGAGGAUCACCCAUGUGAGGAUAUCUAUUUGUUAACCGUAGUUAAUAGAUAGAGAAGGCGCGUGAU | 69 | 74.5 | – | – |
| GGACCGUGCAGAGUUCGCGGUCGGCAGGAUAUGACAUGAGGAUCACCCAUGUGAACUCCAUUGGGUCAGAAGGGCCACGACACA | 19.8 | 78 | – | – |
| ACAUGAGGAUCACCCAUGUGGACAUAGGAUAUUGGUGAUCAGGCGUGUUAUACAGGAUAGGUCUGCGAGAAGGGUGUGCGUUGC | – | – | 406 | 218 |
| GAGCUGCAGACAGGAUAUGAGACCGCCACGGUCUCAGAAGGGUCAUGUUCUACAUGAGGAUCACCCAUGUCGGACAGCUCGAAG | – | – | 140 | 11.8 |
| AAGAGACAUCAGAAGGGAGCCCGCACGCGCGGCUCAGGAUAUGAGAUCUUAUGUAGUACGACAUGAGGAUCACCCAUGUCCGCG | – | – | 37.8 | 7.97 |
| CGUUAAUCCUAGGAUAUGCUAGACGAAAGUCUAGCAGAAGGAGGAACAUGAGGAUCACCCAUGUGUCCUAAACG | 16.8 | 26.7 | – | – |
| UUCGGACUAUCAGGAUAUGGUGUAGCCUAGUAAAGGACAUGAGGAUCACCCAUGUACCAUUGGUGCCAGAAGGGAUGAUCCUAC | – | – | 141 | 55.3 |
| UGUGUUAUUGGAGGAUAUCGAUAUCAAACAUGAGGAUCACCCAUGUUGAGGAUCACACAUGUAAAUGAGAAGGCCGACGUAGUG | – | – | 12.5 | 16.2 |
| AAUAACAGAGGAUAUACUAUUUUAUGUGUUUAUUGUUUUGAACAUGAGGAUCACCCAUGUAGAAGGCUGAGUAA | 30.2 | 38 | – | – |
| AAAAUCUAUAGAGGAUAUCCAUACACUGCAUACGGAGAAGGCUAACAAUCAUGAGGACAUGAGGAUCACCCAUGUUGUGACCAU | – | – | 19.9 | 13.6 |
| ACGUGUUAUACAGGAUAUGUAUAGGUAUAAUCAUACAGUUAUUAAUUAAUGACAGAAGGGUAAACAUGAGGAUCACCCAUGUCA | 511 | 248 | – | – |
| AUCAGCUCGUCAGGAUAUACGUCACUGCGUCAGCAGUGUAGUAAGAUCACAUGAGGAUCACCCAUGUAGAAGGGACGAGCUGAU | 5.55 | 12 | – | – |
| CACCGGCCCUAUGUGUUCUAGACAUGAGGAUCACCCAUGUAUAGAAGGGUCUUCGCGAAACGCAGACAGGAUAUGUACAGGAGU | 6.31 | 9.26 | – | – |
| UUGGACGUCGUAGGAUAAGUAGGAUAUUCCUACAUGAGGAUCACCCAUGUUGACAUGGAAGAAGGACAGAAGGACGAUGUCCAU | – | – | 96.2 | 4.48 |
| UGUGUGUGACAGGAUAUGCUGGUUAUGAGACGGGUAGAAGGGUCUACAUGAGGAUCACCCAUGUGGCCGGUUGG | 19 | 21.2 | – | – |
| CUUUCGUGAGGAUAUGAGGCUUCGAUCGUGAGAUCGAGGCUACAGAAGGCACAUGAGGAUCACCCAUGUUCCUC | 30.9 | 392 | – | – |
| GUGGUACAUGAGGAUCACCCAUGUAAGGAUAUAGUCGUCUGGUGGUCUCGGGUGGUGGCUAGAAGGUGCGUGCG | 189 | 177 | – | – |
| ACCAAUGCAGGAUAUACAUGAGGAUCACCCAUGUAUAACCUACAUAGGUGAUCCUCAUGUAGAAGGGCAUUGGA | 12.8 | 10 | – | – |
| GCGCGCGCCGCAGGAUAUGGUUUGUUCGUUGAACCAGAAGGGCGACAUGAGGAUCACCCAUGUACAUGAGGAUCACCCAUGUGC | 59.2 | 51 | – | – |
| UUUAUUUCGGCAGGAUAUACAUGUAUAUAUAUUCCUUCAUAUCUUAUUACAUGAGGAUCACCCAUGUAGAAGGGCCUUCUUCUC | 38.4 | 42.1 | – | – |
| AGGUACAUCAUAGGAUAUCGUGUGUAAACAUGAGGAUCACCCAUGUCAUCCGAGAGUAUAUCGACCGAGAAGGGUGAUGUACCU | – | – | 22 | 32.5 |
| UCCUUGUCCUGAGGAUAUCCGUGGUUACCGAAAGGAGAAGGCAGGACAUGAGGAUCACCCAUGUACCCAGAAAACGUGCAGAGA | 59.3 | 467 | – | – |
| CCACGUCUCAUUAACAUGAGGAUCACCCAUGUCAAAAGACAUGAGGAUAUGGAUCCUAAUUGGAUCCAGAAGGCAUGGACGUGG | – | – | 516 | 59.4 |

| Sequence | apparent Kd [1] [nM] | apparent Kd [2] [nM] | apparent Kd [3] [nM] | apparent Kd [4] [nM] |
| --- | --- | --- | --- | --- |
| GUUCUUCCUGUGAGGAUAUCCAUGUGUCGGUGUGUGGAGAAGGUACAUGAGGAUCACCCAUGUCACCCGCGUUU | 20.8 | 22.2 | – | – |
| AACUGACAUGAGGAUCACCCAUGUCAGGAUAUGACAUCGAAAAUAAAAUAAAUCGUUGUCAGAAGGGACAUGGG | 21.4 | 19.3 | – | – |
| AGUAUUGUAGGGUAUCCAACAUGAGGAUCACCCAUGUACCAGAGAAGGACCCAGGCAUUGCUUGGGUAGGAUAUCUGCGCAUCA | 18.4 | 193 | – | – |
| CCAGGCAGUGUGAGGAUAUGCUGGUGCUUGCAUCAGCAGAAGGCACAUGAGGAUCACCCAUGUGAAGAGCUUGG | 27.6 | 131 | – | – |
| UUACAUACAAAGGUACAUGAGGAUCACCCAUGUUUAUUGGGAAGAAGGGUAACAGUACUACAUAUAUAGGAUAUUUCACAAAUG | – | – | 195 | 144 |
| UAAAAUCAUGUAGGAUAUGCGUGGCGAAGCUAUGCAGAAGGACAUGAGGAUCACCCAUGUCUUAGCUAGCGUACUAGCUUAAAG | 12.9 | 49.7 | – | – |
| UGACCCUGGAUGAGUGUUUAGACAUGAGGAUCACCCAUGUCUGAGGAUAUGCGGCAUCAAUAACAGCAGAAGGCAGACUUGGGU | 133 | 41.2 | – | – |
| GGGCCCGGUGUGAGGAUAUGCCCGGGUAAAUUUGGGCAGAAGGCACAUGAGGAUCACCCAUGUAAGCCGGGUUU | 14.8 | 12.9 | – | – |
| GGAGUACAUGAGGAUCACCCAUGUUGGAACAAAGUAGGAUAUGUACAAUAUUAAAUAAAAACAGAAGGACUAAGAA | – | – | 47.4 | 30.8 |
| GGAGCUCAGAUUAACAUGAGGAUCACCCAUGUCUUUUGACAUGAGGAUAUGGAUCCUAAUUGGAUCCAGAAGGCAUGGAGCUCC | – | – | 1590 | 126 |
| AAAACAGCGCGUCCCGCGCCAACUACAGAAGGCCAACAUGAGGAUCACCCAUGUACAAACUAGAUGGAGGAUAUGUAGGUUCUA | – | – | 6.35 | 4.5 |
| GGCUAGUCAGGAUAUACGAACAUGUCAAAAGACGUGAAGGGACAUGAGGAUCACCCAUGUAGAAGGGACUAGCG | 29.4 | 141 | – | – |
| UGAUCGAAAGAUCAUAGAUUCUGCUAGGAUAUGCAGGAGUUGCGCUUUACAUGAGGAUCACCCAUGUAGAAGGAGUAGAGUCUA | 6.77 | 8.88 | – | – |
| UCCAUGUUAGGAUAUUACAUGCAGGCUGUAACACGCCGGUGUAAGAAGGAACAUGAGGAUCACCCAUGUGUCGU | 68 | 137 | – | – |
| AACGCGUCAGGAUAUAGCGUAACUUAGGUAGUACGACCAUACUAGAAGGGACAUGAGGAUCACCCAUGUGGGUA | 232 | 112 | – | – |
| AAACUCAUGCAGAAGGGACAAACGGGUGGGAUCUGCAUGUGCACAUGAGGAUCACCCAUGUGGUGUCAGGAUAUGCUGGGCACG | 102 | 75.2 | – | – |
| UGCCUGAGUCGAGGAUAUUAUGGAUCCUCUAAUACAUGAGGAUCACCCAUGUAAUUAAUUAUACAUGAGAAGGUGACUCAGGCU | – | – | 529 | 488 |
| AGCUCGGGUGCAGGAUAUCCGCCGGAUCGCAGUGGAGAAGGGCGCCAAGCGAACAUGAGGAUCACCCAUGUAUCGGAGCCGGAC | – | – | 55.6 | 11.1 |
| CUUUUGUGAGGAUAUCAGUAGUAAUACAAUAGUAUUACUACUGAGAAGGCACAUGAGGAUCACCCAUGUUCCUU | 16 | 29.5 | – | – |
| GUAGCAUACCGAGGAUAUUCAGGGCUUAAAUAAACAUGAGGAUCACCCAUGUGGCGAAAGCCUAGGGAGAAGGCGGAAUGCUAC | – | – | 14.6 | 13.4 |
| GUAGCAUUAUAAGGAUAUUCAUACCGGAAACGGACAUGAGGAUCACCCAUGUGGCGAAAGCCUUGGGAGAAGGUAUUGUGCUAC | – | – | 402 | 24.6 |
| UAAGAGCGAGGAUAUACGUCGCUGGUCCGGAUGGACGCAUGACAUGAGGAUCACCCAUGUAGAAGGCGCAAAAC | 22.9 | 73.3 | – | – |
| UUUAUGUCAGGAUAUGAGUAGUAGAACAAUAGUACUACUACUCAGAAGGGACAUGAGGAUCACCCAUGUUUCUC | 23.4 | 143 | – | – |
| UGUUGUAUUACAGGAUAUCUAUUAGUAUUAUUUAGAGAAGGGUAUUCACAUGAGGAUCACCCAUGUAUAUACGAGGAAGUUGUG | – | – | 46.9 | 48.4 |
| AUUCGACAUGAGGAUCACCCAUGUAAGGAUAUGAUAGUUCUGAUAAGGGCUAGCCUAUUCAGAAGGUACGUGGC | 35.5 | 31.4 | – | – |
| UGAGCCUCGUGAGGAUAUACAUGAGGAUCACCCAUGUAAUAAAUCCAACGGAGGAAACUCCGAAUGUAGAAGGCACGAGGCUCA | 18.1 | 64.3 | – | – |
| GUGUAGUCAGGAUAUACAUGAGGAUCACCCAUGUGAAUAAGAUAGAAUAAGAUAAAGUGUAGAAGGGAUAGUGU | 29.6 | 25.7 | – | – |

— the EternaBench riboswitch data
